In brackets after ≈: the same amount, converted by molar mass.
Tests used:
Assay type in all cases: functional
[1] = (§1) Cytotoxicity against mouse 26-L5 cells by MTT assay; conditions: read-out: ED50 (the source's name)
Outline: (§2)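 MTT viability read-out, run by a previously described method. Cells were highly liver-metastatic murine colon 26-L5 carcinoma and human HT-1080 fibrosarcoma.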

HT-1080 = experiment: Cytotoxicity against human HT1080 cells by MTT assay; conditions: for EC50: read-out: ED50 (the source's name); outline: as §2
Mus musculus = organism: Mus musculus; experiment: as §1; outline: as §2

Compound | EC50 [1] [µg/mL] | EC50 (HT-1080) [µg/mL] | Activity (Mus musculus) | Activity (HT-1080)
COc1ccc(-c2oc3cc(O)c(OC)c(O)c3c(=O)c2O)cc1 [BETULETOL] | < 8 | < 8 |  | 
COc1cc([C@@H]2OC=C(c3cc4cc(O)c(C(C)=O)cc4o3)C[C@H]2COC(C)=O)ccc1O [PROPOLIS-BENZOFURAN A] | 12.4 (≈ 27.4 µM) | 13.9 (≈ 30.7 µM) |  | 
COc1ccc(-c2oc3cc(O)cc(O)c3c(=O)c2O)cc1 [KAEMPFERIDE] | < 8 | < 8 |  | 
COc1cc([C@@H]2c3c(oc4cc(C(C)=O)c(O)cc34)C(=O)C[C@H]2COC(C)=O)ccc1O [PROPOLIS-BENZOFURAN B] | 13.7 (≈ 31.2 µM) | 43.2 (≈ 98.5 µM) |  | 
C=C(C)C1Cc2cc(/C=C/C(=O)O)cc(CC=C(C)C)c2O1 (configuration not stated) |  |  | Not toxic | Not toxic
COc1ccc(-c2oc3cc(O)cc(O)c3c(=O)c2OC)cc1 [ERMANIN] | < 8 | < 8 |  | 

— ChEMBL document CHEMBL1155590, “Two novel cytotoxic benzofuran derivatives from Brazilian propolis” (2000)
